Experimental data from the M2OR odorant receptor database.

biological target: T1, UniProt Q924H8; conditions: stereoisomer not certain
T1 sequence (whole entry): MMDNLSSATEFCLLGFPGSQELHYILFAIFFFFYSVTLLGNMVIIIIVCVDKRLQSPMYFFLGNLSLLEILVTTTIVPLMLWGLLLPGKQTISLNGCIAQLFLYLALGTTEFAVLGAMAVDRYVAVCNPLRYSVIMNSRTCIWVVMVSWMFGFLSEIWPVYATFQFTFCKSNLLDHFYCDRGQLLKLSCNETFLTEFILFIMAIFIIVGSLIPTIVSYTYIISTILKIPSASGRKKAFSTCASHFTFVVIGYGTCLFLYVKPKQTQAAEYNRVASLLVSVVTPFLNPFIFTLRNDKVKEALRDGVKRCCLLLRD
In short: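 Assay methods differ from source to source, frequently being transient luciferase assays in mammalian cell lines. For each receptor–molecule pair, the label responsive (active) applies when the original authors judged the measured signal statistically different from baseline, and non-responsive (inactive) applies otherwise.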

Odorant receptor agonist call, inactive:
C=CC(C)=CCC=C(C)CCC=C(C)C
CCCCCOC(=O)CCC
CC(=O)C1(C)CC2=C(CCCC2(C)C)CC1C (stereo unspecified)
C1CCOCC1
C=C(C)C1CCC(C)C(O)C1 (stereo unspecified)
CCCCCOC(=O)CC
CC(=O)OCc1ccc2c(c1)OCO2
CCc1nccnc1CC
CCC=CCCCCC=O
OCCc1ccccc1
C=C1C2CCC(C2)C1(C)C (stereo unspecified)
CCCCCCCCOC=O
C=CC(=C)CCC=C(C)C
C=C(C)C1CC=C(C)CC1 (stereo unspecified)
CCCCCCCCCC=CC=O
COc1nccnc1C(C)C
C1CCOC1
CCSCC
Cc1ccc(OC(=O)C(C)C)cc1
COc1ccccc1
CCCCCCCCCCCO
Cc1ccc(C(C)C)c(O)c1
CCc1ccc(O)cc1
CCCCCCC=CC=O
CC(C)=CCCC(C)=CCOC(=O)C(C)C
CCCCCC(=Cc1ccccc1)C(OC)OC
CC1CCC(C(C)C)C(=O)C1 (stereo unspecified)
Cc1ccccc1OC(=O)C(C)C
CC(CC=O)CCCC(C)(C)O (stereo unspecified)
CCOC(=O)C(C)CC (stereo unspecified)
COC(OC)c1ccccc1
CSSSC
CCSSCC
CCC(C)O (stereo unspecified)
O=C(OCc1ccccc1)c1ccccc1O
COc1cnccn1
